The values below come from PMC8916014 (Proceedings of the National Academy of Sciences of the …, 2022).

The test system of data set [1] is E. coli ATCC25922 with purified LPS from E. coli O111:B4. Nature of the data set: LPS-mediated antimicrobial block assay. It is filed as cell-based, Escherichia coli. The conditions noted are these: LPS 25 μg/mL. In a few lines:
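A virtual-colony count assay gave the fold-change in MBC against E. coli across different concentrations of added purified LPS. Polymyxin B and kanamycin were run as comparators.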

Data set [2] concerns E. coli ATCC25922 with purified E. coli 70S ribosome. The data set can be described thus: bacterial ribosome-mediated antimicrobial block assay. The data set is classed as cell-based, Escherichia coli. The conditions noted are these: 70S ribosome 12.5 nM. In a few lines: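 MBC fold-change against E. coli with exogenous E. coli 70S ribosome was determined by virtual-colony count assay. Polymyxin B and kanamycin served as comparators. Triplicate experiments were reported as mean ± SD, with one- or two-way ANOVA and Bonferroni correction.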

In data set [3] the test system is E. coli ATCC25922 outer membrane. Nature of the data set: outer membrane permeability assay. It is filed as cell-based, Escherichia coli. The conditions noted are these: E. coli ATCC25922, 1 h treatment, 0.195–100 μM. The method in brief: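 E. coli ATCC25922 was treated with test compound for 1 h, then probed with NPN. NPN fluorescence intensity served as the measure of outer-membrane permeability and was normalized to relative fluorescence intensity. Experiments were run in triplicate and reported as mean ± SD.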

Data set [4] relates to K. pneumoniae (ATCC 13883). The data set can be described thus: in vivo efficacy, K. pneumoniae-induced pneumonia. Also on record: species or system C57BL/6 mice. The settings on record: 2 mg/kg intratracheal.
Data set [5] has as its system S. aureus (ATCC 25923). The data set can be described thus: in vivo efficacy, S. aureus-induced pneumonia. Also on record: species or system C57BL/6 mice. The conditions noted are these: 2 mg/kg intratracheal.

`NC[C@H]1O[C@H](O[C@H]2[C@H](O)[C@@H](O[C@H]3O[C@H](CO)[C@@H](O)[C@H](N)[C@H]3O)[C@H](N)C[C@@H]2N)[C@H](O)[C@@H](O)[C@@H]1O` [kanamycin]: the “fold change in MBC in presence of LPS” value in data set [1] was “no effect”. For the same compound, the “fold change in MBC in presence of E. coli 70S ribosome” value in data set [2] was “antagonized”.

Regarding polymyxin B [PMB], the “permeability of bacterial OM (NPN fluorescence)” value in data set [3] is “increased the permeability of bacterial OM in a dose-dependent manner”. In addition, the “fold change in MBC in presence of LPS” value in data set [1] was “fourfold”. Moreover, the “fold change in MBC in presence of E. coli 70S ribosome” value in data set [2] is reported as “failed to affect activity”. In data set [4], the survival rate worked out at 100%. The “efficacy in S. aureus-induced pneumonia” value in data set [5] is given as “ineffective”.
